Experimental data published in ChEMBL document CHEMBL4689842, “EUbOPEN Chemogenomics Library wave 1” (2021).

Experiments:
Format in all cases: toxicity, cell-based
U2OS [1] = experiment: Multiplex assay against U2OS; conditions: human
Procedure, shortened: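 Values for tubulin, mitochondrial-mass and membrane-permeability phenotypes are per cents of cells with healthy nuclei. These cells were identified by CellPathfinder machine-learning gating of live cells that had been stained at seeding with Hoechst33342, BioTracker Green Microtubule Cytoskeleton Dye, MitoTracker Red and Annexin V Alexa Fluor 680 and imaged on a CQ1 microscope at 37°C and 5% CO2 after compound addition. The gating first set Hoechst high-intensity objects apart from normal cells, then split normal cells into healthy, pyknosed or fragmented nuclei, and pyknosed cells into mitotic or apoptotic.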

HEK-293T = experiment: Incucyte cell viability with HEK293T; conditions: human, 10 µM, compound concentration 10 uM; also: filed as whole numbers so only -1 and 0 and 1 occur
Fibroblast = experiment: Incucyte cell viability with human fibroblast; conditions: 10 µM, compound concentration 10 uM; also: filed as whole numbers so only -1 and 0 and 1 occur
U2OS [2] = experiment: Incucyte cell viability with U2OS; conditions: human, 10 µM, compound concentration 10 uM; also: filed as whole numbers so only -1 and 0 and 1 occur
[3] = 12 h, 1 µM, compound concentration 1 uM, replicate 1
[4] = 12 h, 1 µM, compound concentration 1 uM, replicate 2
[5] = 12 h, 10 µM, compound concentration 10 uM, replicate 1
[6] = 12 h, 10 µM, compound concentration 10 uM, replicate 2
[7] = 24 h, 1 µM, compound concentration 1 uM, replicate 1
[8] = 24 h, 1 µM, compound concentration 1 uM, replicate 2
[9] = 24 h, 10 µM, compound concentration 10 uM, replicate 1
[10] = 24 h, 10 µM, compound concentration 10 uM, replicate 2
[11] = 0 h, replicate number 1, timepoint 0 hours
[12] = 6 h, replicate number 1, timepoint 6 hours
[13] = 24 h, replicate number 1, timepoint 24 hours
[14] = 12 h, replicate number 1, timepoint 12 hours
[15] = 18 h, replicate number 1, timepoint 18 hours

## CCOc1ccn(-c2ccc(F)cc2)c(=O)c1C(=O)Nc1ccc(Oc2ccnc(N)c2Cl)c(F)c1 [BMS-777607]
U2OS [1]; [3]
  Population Apoptotic (%): 41%
  Population Healthy Nuclei (%): 88%
  Population Hoechst High Intensity Objects (%): 4%
  Population Membrane Permeable-Phenotype (%): 35%
  Population Mitochondria Different-Phenotype (%): 11%
  Population Mitotic Cells (%): 58%
  Population Normal (%): 95%
  Population Pyknosed Nuclei (%): 6%
  Total Cell Count: 190
U2OS [1]; [4]
  Population Apoptotic (%): 28%
  Population Fragmented Nuclei (%): 4%
  Population Healthy Nuclei (%): 86%
  Population Hoechst High Intensity Objects (%): 13%
  Population Membrane Permeable-Phenotype (%): 40%
  Population Mitochondria Different-Phenotype (%): 31%
  Population Mitotic Cells (%): 71%
  Population Normal (%): 86%
  Population Pyknosed Nuclei (%): 8%
  Population Tubulin-Different-Phenotype (%): 18%
  Total Cell Count: 94
U2OS [1]; [5]
  Population Apoptotic (%): 66%
  Population Fragmented Nuclei (%): 2%
  Population Healthy Nuclei (%): 91%
  Population Hoechst High Intensity Objects (%): 1%
  Population Membrane Permeable-Phenotype (%): 5%
  Population Mitochondria Different-Phenotype (%): 33%
  Population Mitotic Cells (%): 33%
  Population Normal (%): 98%
  Population Pyknosed Nuclei (%): 6%
  Population Tubulin-Different-Phenotype (%): 29%
  Total Cell Count: 193
U2OS [1]; [6]
  Population Apoptotic (%): 0%
  Population Fragmented Nuclei (%): 6%
  Population Healthy Nuclei (%): 89%
  Population Hoechst High Intensity Objects (%): 16%
  Population Mitochondria Different-Phenotype (%): 30%
  Population Mitotic Cells (%): 100%
  Population Normal (%): 83%
  Population Pyknosed Nuclei (%): 4%
  Population Tubulin-Different-Phenotype (%): 37%
  Total Cell Count: 118
U2OS [1]; [7]
  Population Apoptotic (%): 57%
  Population Fragmented Nuclei (%): 7%
  Population Healthy Nuclei (%): 85%
  Population Hoechst High Intensity Objects (%): 3%
  Population Membrane Permeable-Phenotype (%): 37%
  Population Mitochondria Different-Phenotype (%): 23%
  Population Mitotic Cells (%): 42%
  Population Normal (%): 96%
  Population Pyknosed Nuclei (%): 7%
  Population Tubulin-Different-Phenotype (%): 16%
  Total Cell Count: 196
U2OS [1]; [8]
  Population Apoptotic (%): 36%
  Population Fragmented Nuclei (%): 6%
  Population Healthy Nuclei (%): 81%
  Population Hoechst High Intensity Objects (%): 10%
  Population Membrane Permeable-Phenotype (%): 28%
  Population Mitochondria Different-Phenotype (%): 35%
  Population Mitotic Cells (%): 63%
  Population Normal (%): 89%
  Population Pyknosed Nuclei (%): 12%
  Population Tubulin-Different-Phenotype (%): 20%
  Total Cell Count: 101
U2OS [1]; [9]
  Population Apoptotic (%): 26%
  Population Fragmented Nuclei (%): 3%
  Population Healthy Nuclei (%): 91%
  Population Hoechst High Intensity Objects (%): 1%
  Population Membrane Permeable-Phenotype (%): 5%
  Population Mitochondria Different-Phenotype (%): 27%
  Population Mitotic Cells (%): 73%
  Population Normal (%): 98%
  Population Pyknosed Nuclei (%): 5%
  Population Tubulin-Different-Phenotype (%): 30%
  Total Cell Count: 263
U2OS [1]; [10]
  Population Apoptotic (%): 12%
  Population Fragmented Nuclei (%): 2%
  Population Healthy Nuclei (%): 90%
  Population Hoechst High Intensity Objects (%): 8%
  Population Membrane Permeable-Phenotype (%): 8%
  Population Mitochondria Different-Phenotype (%): 34%
  Population Mitotic Cells (%): 87%
  Population Normal (%): 91%
  Population Pyknosed Nuclei (%): 6%
  Population Tubulin-Different-Phenotype (%): 36%
  Total Cell Count: 133
HEK-293T; [11]
  Growth Rate: 1
HEK-293T; [12]
  Growth Rate: 0
HEK-293T; 12 h, replicate number 2, timepoint 12 hours
  Growth Rate: 1
HEK-293T; [13]
  Growth Rate: 1
HEK-293T; 24 h, replicate number 2, timepoint 24 hours
  Growth Rate: 0
Fibroblast; [12]
  Growth Rate: 0
Fibroblast; [14]
  Growth Rate: 0
Fibroblast; [15]
  Growth Rate: 0
Fibroblast; [13]
  Growth Rate: 0
U2OS [2]; [11]
  Growth Rate: 1
U2OS [2]; 0 h, replicate number 2, timepoint 0 hours
  Growth Rate: 0
U2OS [2]; [12]
  Growth Rate: 0
U2OS [2]; [14]
  Growth Rate: 0
U2OS [2]; [15]
  Growth Rate: 0
U2OS [2]; [13]
  Growth Rate: 0
